The values below come from ChEMBL document CHEMBL1136956, “Identification of 2-aminobenzimidazoles as potent melanin-concentrating hormone 1-receptor (MCH1R) antagonists” (Bioorg Med Chem Lett, 2009).

In general, pIC50 refers to −log10 of the IC50, conventionally taken in molar units. What is called CLint scaled is the capacity of the preparation to metabolise the compound, expressed as a volume cleared per time. The bioavailability is the share of a dose that reaches the circulation, judged against a reference dose that is usually intravenous. The low end stands for little systemic uptake, the high end for much systemic uptake. For orientation: half-life means the time in which the quantity being followed falls by half. Low values mean fast loss, high ones slow loss.

The target of data set [1] is T1, Melanin-concentrating hormone receptor 1 (Homo sapiens, UniProt Q99705). In words: Displacement of [125I]MCH from human MCH1 receptor expressed in CHO-K1 cells by scintillation counting. The class given is cell-based. Summed up: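 Membranes of CHO-K1 cells stably expressing human MCH1R incubated with [125I]-MCH and compound in 50 mM Tris, 10 mM MgCl2, 2 mM EDTA, bacitracin, 0.2% BSA, pH 7.4, 2 h at room temperature. Bound label collected by filtration onto GF/C filters and counted by scintillation. Non-specific binding defined with 1 µM unlabeled MCH. IC50 reported as mean of at least two experiments.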

Data set [2] is described as follows: Intrinsic clearance in rat hepatocytes. Format: ADME, cell-based, Liver, Hepatocyte.
Data set [3] in a line: Volume of distribution in rat at 1 mg/kg, iv and 3 mg/kg, po. The class given is ADME, organism-based. The following applies: in vivo. Put shortly: (§1)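 Rats dosed at 1 mg/kg IV and 3 mg/kg PO. Clearance, volume of distribution, half-life and oral bioavailability derived from these dosings; mean values, n = 3.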
A short description of data set [4]: Plasma concentration in rat at 30 mg/kg, po after 2 hrs. The class given is ADME, organism-based. On the set-up: dose 30 mg/kg, route oral. Put shortly:
(§2)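 Rats given 30 mg/kg PO; plasma and brain levels determined 2 h post-dose, with brain/plasma ratio taken from these. Mean values, n = 3.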

The nature of data set [5]: Oral bioavailability in rat at 3 mg/kg. The class given is ADME, organism-based. The following applies: in vivo. Summed up: as §1
The subject of data set [6] is Rattus norvegicus. In words: Antiobese activity in high fat fed Sprague-Dawley rat assessed as suppression of […] food intake at 10 mg/kg, po. Format: functional. Put shortly: (§3)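 Male SD rats with a 26-gauge guide cannula in the third ventricle, used after ≥1 week recovery. Rats fed high-fat diet ~3 h, then given compound (10 or 30 mg/kg) or vehicle orally. 1 h later MCH (5 µg/head in artificial CSF) was injected ICV, 1 h before dark onset. Food intake measured over 2 h; 15–20 rats per group, versus vehicle/MCH group.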

Another data set concerns Brain. In words: Drug level in rat brain at 30 mg/kg, po after 2 hrs. Particulars: in vivo. The class given is ADME, organism-based. Also on record: dose 30 mg/kg, route oral. Summed up:
as §2

Data set [7] can be described thus: Ratio of drug level from brain to plasma in rat at 30 mg/kg, po after 2 hrs. Format: ADME, organism-based. On the set-up: dose 30 mg/kg, route oral. Particulars: brain and plasma, read-out: BPR. Put shortly:
as §2

Data set [8] has as its system Rattus norvegicus. In words: Antiobese activity in high fat fed Sprague-Dawley rat assessed as suppression of […] food intake at 30 mg/kg, po. Format: functional. Put shortly: as §3
The nature of data set [9]: Clearance in rat at 1 mg/kg, iv and 3 mg/kg, po. Format: ADME, organism-based. Particulars: in vivo. Put shortly: as §1
Data set [10] in a line: Half life in rat at 1 mg/kg, iv and 3 mg/kg, po. Format: ADME, organism-based. Particulars: in vivo. Put shortly: as §1
In data set [11] the target is T1, Melanin-concentrating hormone receptor 1. Put plainly: Antagonist activity at human MCH1 receptor expressed in CHO-K1 cells assessed as inhibition of MCH-induced intracellular calcium mobilization by FLIPR assay. Format: functional, cell-based. Summed up: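 CHO-K1 cells stably expressing human MCH1R, seeded at 3.0 × 10^4 per well and grown 24 h in DMEM/10% FBS with G418. Cells loaded with Fluo-4 AM plus 2.5 mM probenecid for 1 h at 37 °C, then washed into HBSS/20 mM Hepes/0.5% BSA/2.5 mM probenecid, pH 7.4. Compound added 5 min before MCH; Ca2+ mobilization read on FLIPR. IC50 is mean of ≥2 experiments.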

pIC50: −log10 of the molar value.

T1 sequence (Q99705 whole entry): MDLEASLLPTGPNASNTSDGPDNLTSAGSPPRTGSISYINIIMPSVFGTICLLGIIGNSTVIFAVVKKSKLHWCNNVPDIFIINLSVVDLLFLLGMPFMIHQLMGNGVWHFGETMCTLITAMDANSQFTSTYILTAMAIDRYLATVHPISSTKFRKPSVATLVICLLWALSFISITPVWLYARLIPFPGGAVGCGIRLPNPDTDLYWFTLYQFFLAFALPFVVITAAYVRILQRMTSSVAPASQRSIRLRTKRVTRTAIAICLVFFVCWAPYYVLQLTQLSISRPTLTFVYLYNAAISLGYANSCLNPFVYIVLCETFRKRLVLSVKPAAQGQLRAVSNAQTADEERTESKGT

As to `CC(C)N(C)c1nc2ccc(NC(=O)c3ccc(-c4ccc(C(F)(F)F)cn4)cc3)cc2[nH]1`, in data set [1], the pIC50 was 8.51. For the same molecule, the CLint scaled in [2] amounted to 16 mL/min/kg.
Regarding `CCN(c1nc2ccc(NC(=O)CCc3ccc(C(F)(F)F)cc3)cc2[nH]1)C1CCCCC1`, the pIC50 in [1] was 6.87.
On the same count and under the same terms, as for `CC(=O)N1CCC(N(C)c2nc3ccc(NC(=O)CCc4ccc(C(F)(F)F)cc4)cc3[nH]2)C1` (centres undefined), the figure is 7.52.
On the same count and under the same terms, as for `CN(c1nc2ccc(NC(=O)CCc3ccc(C(F)(F)F)cc3)cc2[nH]1)C1CC1`, the figure is 7.62.
Take `CN(C)c1nc2ccc(NC(=O)CCc3ccc(C(F)(F)F)cc3)cc2[nH]1`: the pIC50 in data set [1] was 7.92.
Molecule `CN(c1nc2ccc(NC(=O)CCc3ccc(C(F)(F)F)cc3)cc2[nH]1)C1CCOC1` (centres undefined) showed a pIC50 in [1] of 7.57.
The same measure, in the same setting: as for `CC(C)N(C)c1ccc2nc(NC(=O)CCc3ccc(C(F)(F)F)cc3)ccc2n1`, the figure is 6.43.
Molecule `CC(C)N(C)c1nc2ccc(NC(=O)c3cnc(-c4ccc(F)cc4)cn3)cc2[nH]1` gave a Vd in data set [3] of 1.2 L/kg. For the same molecule, in [4], the concentration at 2 h is 3.9 µM. The molecule further displayed a bioavailability in data set [5] of 35%. Also, the Activity is given as 32% in the data set on Rattus norvegicus [6] and 72% in the data set on Rattus norvegicus [8]. This molecule returned a Drug uptake with Brain of 1.4 nmol/g. The Kp at 2 h in data set [7] was found to be 0.36. Also, the pIC50 in data set [1] is 8.57. The molecule also came in with a clearance in [9] of 11 mL/min/kg. In data set [10], this molecule had a half-life of 2.3 h. Moreover, the CLint scaled in data set [2] is 10 mL/min/kg.
In data set [1], `CC(C)N(C)c1nc2ccc(NC(=O)CCc3ccc(C(F)(F)F)cc3)cc2s1` showed a pIC50 of under 6.12.
For the molecule `CC(C)N(C)c1nc2ccc(NC(=O)CCc3ccc(C(F)(F)F)cc3)cc2[nH]1`, the pIC50 in data set [1] was 8.23; in [11], 7.68. The molecule also came in with a CLint scaled in data set [2] of 32 mL/min/kg.
For the molecule `CC(C)N(C)c1nc2ccc(NC(=O)c3ccc(-c4ccccc4)nc3)cc2[nH]1`, the pIC50 in data set [1] was 8.06. Further, the CLint scaled in data set [2] is 12 mL/min/kg.
For the molecule `CN(c1nc2ccc(NC(=O)CCc3ccc(C(F)(F)F)cc3)cc2[nH]1)C1CCCC1`, the pIC50 is 8.40 in data set [1] and 7.66 in data set [11].
`CC(C)N(C)c1nc2ccc(NC(=O)c3ccc(-c4ccc(F)cc4)nc3)cc2[nH]1` had a pIC50 in data set [1] of 8.26. Also, the CLint scaled in data set [2] was 8 mL/min/kg.
On to `CC(C)N(C)c1nc2ccc(NC(=O)c3ncc(-c4ccc(F)cc4)cn3)cc2[nH]1`, for which, in data set [1], the pIC50 was 7.82. Further, the CLint scaled in data set [2] came to 9 mL/min/kg.
On to `CC(C)N(C)c1nc2ccc(NC(=O)c3cncc(-c4ccc(F)cc4)c3)cc2[nH]1`, for which the pIC50 in [1] was 6.05.
On the same count and under the same terms, with `CN1CCC(N(C)c2nc3ccc(NC(=O)CCc4ccc(C(F)(F)F)cc4)cc3[nH]2)CC1` the figure was 7.64; with `O=C(CCc1ccc(C(F)(F)F)cc1)Nc1ccc2nc(N3CCOCC3)[nH]c2c1`, 6.37; with `CC(C)N(C)c1nc2ccc(NC(=O)CCc3ccc(C(F)(F)F)cn3)cc2[nH]1`, 7.39.
The same measure, in the same setting: with `CCN(C)c1nc2ccc(NC(=O)CCc3ccc(C(F)(F)F)cc3)cc2[nH]1` the figure was 7.72.
Turning to `CN(c1nc2ccc(NC(=O)CCc3ccc(C(F)(F)F)cc3)cc2[nH]1)C1CCCCC1`, the pIC50 in [1] was 8.17; in [11] it was 7.57.
In data set [1], `CC(C)N(C)c1ccc2cc(NC(=O)CCc3ccc(C(F)(F)F)cc3)cnc2n1` showed a pIC50 of 6.44.
